Experimental data taken from ChEMBL document CHEMBL4152279, “Synthesis, cytotoxic evaluation and target identification of thieno[2,3-d]pyrimidine derivatives with a dithiocarbamate side chain at C2 position” (Eur J Med Chem, 2018).
Calls of active or inactive are those of the source. No cut-off for these calls is given here.

Assays:
[1] = molecular target: Tubulin beta-4B chain (Homo sapiens) (UniProt P68371); test: Binding affinity to tubulin beta-4B in human A549 cells at 0.15 mM after 4 hrs by HPLC-MS based pull down assay relative to control; type: cell-based
Tubulin beta-4B chain (Homo sapiens), sequence (P68371 whole entry): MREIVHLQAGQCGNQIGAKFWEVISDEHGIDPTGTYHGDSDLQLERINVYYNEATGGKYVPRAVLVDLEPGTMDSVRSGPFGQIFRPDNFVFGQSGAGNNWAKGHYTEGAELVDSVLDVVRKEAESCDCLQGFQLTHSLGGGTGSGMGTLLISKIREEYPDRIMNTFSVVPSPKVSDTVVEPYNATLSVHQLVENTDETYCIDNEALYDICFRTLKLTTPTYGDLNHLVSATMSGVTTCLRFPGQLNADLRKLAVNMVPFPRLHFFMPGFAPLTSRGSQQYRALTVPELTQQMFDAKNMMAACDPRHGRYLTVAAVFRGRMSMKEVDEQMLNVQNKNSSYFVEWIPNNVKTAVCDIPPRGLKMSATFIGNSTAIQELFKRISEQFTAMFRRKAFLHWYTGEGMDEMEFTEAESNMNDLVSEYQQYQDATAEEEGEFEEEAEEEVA
Summary of the method: (§1)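 A549 lysate in NETN buffer (pH 8.0, 0.5% NP-40) incubated with biotinylated probe (0.15 mM final) 4 h at 4 °C, with biotin or control probe as comparators. Streptavidin Dynabeads 1 h at 4 °C, six NETN washes, proteins eluted by boiling in SDS buffer. After trypsin digestion, identification by LC-MS/MS on Q Exactive HF.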

Sus scrofa [2] = species on record: Sus scrofa; test: Inhibition of colchicine binding to porcine tubulin preincubated with tubulin followed by colchicine treatment measured after 2 hrs by immunoblot analysis
[3] = molecular target: Ubiquitin carboxyl-terminal hydrolase 10 (Homo sapiens) (UniProt Q14694); test: Binding affinity to ubiquitin carboxyl-terminal hydrolase 10 isoform-2 in human A549 cells at 0.15 mM after 4 hrs by HPLC-MS based pull down assay relative to control; type: cell-based; summary of the method: as §1
Ubiquitin carboxyl-terminal hydrolase 10 (Homo sapiens), sequence (Q14694 whole entry, canonical isoform): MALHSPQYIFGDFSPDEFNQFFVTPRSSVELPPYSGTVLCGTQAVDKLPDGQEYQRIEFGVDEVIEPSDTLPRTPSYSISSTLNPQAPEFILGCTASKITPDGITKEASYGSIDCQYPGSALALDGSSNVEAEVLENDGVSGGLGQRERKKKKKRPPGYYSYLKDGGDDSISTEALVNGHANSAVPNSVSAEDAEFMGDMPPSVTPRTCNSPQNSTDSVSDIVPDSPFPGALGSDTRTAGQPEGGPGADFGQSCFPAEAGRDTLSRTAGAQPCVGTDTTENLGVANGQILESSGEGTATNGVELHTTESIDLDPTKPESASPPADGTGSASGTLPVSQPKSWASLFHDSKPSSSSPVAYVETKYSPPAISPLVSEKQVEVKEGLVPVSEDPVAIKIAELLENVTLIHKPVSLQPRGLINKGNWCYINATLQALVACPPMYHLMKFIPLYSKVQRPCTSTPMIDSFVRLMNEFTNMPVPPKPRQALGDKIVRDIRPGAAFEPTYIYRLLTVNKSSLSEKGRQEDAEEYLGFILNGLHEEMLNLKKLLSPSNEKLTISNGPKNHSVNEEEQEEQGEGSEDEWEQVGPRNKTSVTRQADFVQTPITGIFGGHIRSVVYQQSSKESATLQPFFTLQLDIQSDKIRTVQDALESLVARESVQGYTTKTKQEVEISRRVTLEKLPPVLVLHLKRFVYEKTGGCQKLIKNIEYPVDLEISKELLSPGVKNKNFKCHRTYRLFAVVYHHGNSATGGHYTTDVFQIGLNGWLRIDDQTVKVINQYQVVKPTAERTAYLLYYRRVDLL

[4] = molecular target: Tubulin beta-3 chain (Homo sapiens) (UniProt Q13509); test: Binding affinity to tubulin beta-3 in human A549 cells at 0.15 mM after 4 hrs by HPLC-MS based pull down assay relative to control; type: cell-based; summary of the method: as §1
Tubulin beta-3 chain (Homo sapiens), sequence (Q13509 whole entry): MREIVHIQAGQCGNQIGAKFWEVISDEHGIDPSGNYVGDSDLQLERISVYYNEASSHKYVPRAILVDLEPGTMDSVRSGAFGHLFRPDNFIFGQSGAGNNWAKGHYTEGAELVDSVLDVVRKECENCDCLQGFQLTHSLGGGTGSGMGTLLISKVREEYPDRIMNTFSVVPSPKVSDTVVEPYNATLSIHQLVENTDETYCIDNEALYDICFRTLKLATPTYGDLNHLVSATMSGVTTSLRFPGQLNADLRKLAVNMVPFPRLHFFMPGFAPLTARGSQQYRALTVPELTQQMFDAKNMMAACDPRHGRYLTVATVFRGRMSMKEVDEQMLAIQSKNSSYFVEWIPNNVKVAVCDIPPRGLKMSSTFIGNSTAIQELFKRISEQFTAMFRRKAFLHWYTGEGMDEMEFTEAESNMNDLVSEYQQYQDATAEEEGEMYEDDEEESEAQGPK

Sus scrofa [5] = species on record: Sus scrofa; test: Inhibition of taxol binding to porcine tubulin treated 2 hrs post colchicine treatment by pull down assay
Summary of the method: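 Porcine neuronal tubulin was preincubated with excess taxol, colchicine, vinblastine or nocodazole for 2 h at 4 °C. Biotinylated probe was then added in NETN buffer, followed by streptavidin Dynabead pull-down for 1 h at 4 °C and six washes. Bound α-tubulin was detected by SDS–PAGE and immunoblot. Three independent experiments.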

A549 [6] = test: Binding affinity to tubulin alpha in human A549 cells immunoblot based based pull down assay; type: cell-based
Summary of the method: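 A549 lysate in NETN buffer incubated with biotin, biotinylated probe or control probe at 4 °C, then streptavidin Dynabeads 1 h at 4 °C. Beads washed six times, bound proteins run on SDS-PAGE and immunoblotted for α-tubulin.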

A549 [7] = test: Binding affinity to tubulin beta in human A549 cells at 0.15 mM after 4 hrs by HPLC-MS based pull down assay relative to control; type: cell-based; summary of the method: as §1
Sus scrofa [8] = species on record: Sus scrofa; test: Inhibition of nocodazole binding to porcine tubulin preincubated with tubulin followed by nocodazole treatment measured after 2 hrs by immunoblot analysis
[9] = molecular target: T1, Nucleolar RNA helicase 2 (Homo sapiens) (UniProt Q9NR30); test: Binding affinity to nucleolar RNA helicase 2 in human A549 cells at 0.15 mM after 4 hrs by HPLC-MS based pull down assay relative to control; type: cell-based; summary of the method: as §1
T1 sequence (whole entry): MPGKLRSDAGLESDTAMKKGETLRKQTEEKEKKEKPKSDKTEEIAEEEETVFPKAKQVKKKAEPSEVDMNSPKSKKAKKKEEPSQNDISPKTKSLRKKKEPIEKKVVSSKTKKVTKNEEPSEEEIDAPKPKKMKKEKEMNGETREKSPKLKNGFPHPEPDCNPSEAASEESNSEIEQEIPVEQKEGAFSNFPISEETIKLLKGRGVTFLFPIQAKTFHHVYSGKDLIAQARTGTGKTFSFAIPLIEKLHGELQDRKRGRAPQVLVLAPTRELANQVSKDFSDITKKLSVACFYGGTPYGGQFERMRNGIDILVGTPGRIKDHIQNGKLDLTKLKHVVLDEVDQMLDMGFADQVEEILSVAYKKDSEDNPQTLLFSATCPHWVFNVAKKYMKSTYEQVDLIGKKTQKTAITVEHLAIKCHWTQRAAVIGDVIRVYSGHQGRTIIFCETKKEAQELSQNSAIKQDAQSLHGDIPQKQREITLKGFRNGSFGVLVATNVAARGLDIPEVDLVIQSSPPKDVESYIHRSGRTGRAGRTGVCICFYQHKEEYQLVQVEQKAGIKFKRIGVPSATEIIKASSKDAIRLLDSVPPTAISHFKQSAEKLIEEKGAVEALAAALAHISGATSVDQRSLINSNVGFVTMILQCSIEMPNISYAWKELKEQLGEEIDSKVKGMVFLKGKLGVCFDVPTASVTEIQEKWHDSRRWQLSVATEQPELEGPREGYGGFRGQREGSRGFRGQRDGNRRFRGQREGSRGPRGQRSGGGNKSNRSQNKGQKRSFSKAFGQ

Cc1cc2c(=O)[nH]c(CSC(=S)N(CCCNC(=O)CCCC[C@@H]3SC[C@@H]4NC(=O)N[C@@H]43)Cc3ccc(C#N)cc3)nc2s1
Activity [1]: 34.2% | inhibition (Sus scrofa [2]): Active | Activity [3]: 42.8% | Activity [4]: 16.7% | inhibition (Sus scrofa [5]): inactive | Activity (A549 [6]): Active | Activity (A549 [7]): 35.7% | inhibition (Sus scrofa [8]): Active | Activity [9]: 35.1%
